Legend:
[1] = Selectivity index, ratio of IC50 for recombinant human PTP-PEST to IC50 for recombinant Mycobacterium tuberculosis PtpA
Method in brief: (§1)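 Selectivity index calculated as IC50 for PtpB, LYP, PTP-PEST or PTP1B divided by IC50 for PtpA. Both IC50 values come from pNPP hydrolysis at 37 °C with 10 min enzyme–inhibitor premix and A410 readout, using 0.5–50 µM inhibitor.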

[2] = target: T1, Phosphotyrosine protein phosphatase (Mycobacterium tuberculosis, UniProt A0A045ISB3); assay: Inhibition of recombinant Mycobacterium tuberculosis PtpB using p-nitrophenyl phosphate as substrate preincubated for 10 mins followed by substrate addition and measured every minute for 10 mins by UV-VIS spectrophotometric analysis
T1 sequence (A0A045ISB3 whole entry): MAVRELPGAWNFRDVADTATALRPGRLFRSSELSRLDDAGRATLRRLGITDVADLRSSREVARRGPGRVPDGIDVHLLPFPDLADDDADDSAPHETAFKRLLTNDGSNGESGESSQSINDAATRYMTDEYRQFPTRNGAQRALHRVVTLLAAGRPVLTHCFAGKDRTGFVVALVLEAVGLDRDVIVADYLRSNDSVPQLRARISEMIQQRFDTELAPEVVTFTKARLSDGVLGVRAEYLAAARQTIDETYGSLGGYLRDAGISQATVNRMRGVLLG
Method in brief: (§2)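 Recombinant PTP at PtpB 50 nM, LYP 169 nM, PTP-PEST 205 nM or PTP1B 38 nM, in 20 mM imidazole pH 7.0. Inhibitor (0.5–50 µM, DMSO ≤4% v/v) premixed with enzyme 10 min at 37 °C. Started with 10 mM pNPP. A410 each min for 10 min. Activity from 7 min minus 2 min. IC50 by linear regression. Triplicate.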

[3] = target: T2, Low molecular weight protein-tyrosine phosphatase A (Mycobacterium tuberculosis, UniProt P9WIA1); assay: Non-competitive inhibition of Mycobacterium tuberculosis PtpA using p-nitrophenyl phosphate as substrate by Michaelis-Menten plot analysis
T2 sequence (P9WIA1 whole entry): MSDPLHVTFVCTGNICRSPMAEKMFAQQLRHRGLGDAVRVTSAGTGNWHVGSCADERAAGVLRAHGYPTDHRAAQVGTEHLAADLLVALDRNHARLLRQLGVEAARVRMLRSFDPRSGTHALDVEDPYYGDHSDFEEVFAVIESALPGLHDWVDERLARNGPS
Method in brief: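 Mtb PtpA-catalysed pNPP hydrolysis with pNPP varied 0.2–20 mM at each of three inhibitor concentrations. Rates expressed as specific activity (µmol pNPP min-1 mg-1). Vmax and Km fitted to Michaelis–Menten equation. Ki from non-linear fits to competitive or non-competitive inhibition equation, at least three independent experiments.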

[4] = target: Tyrosine-protein phosphatase YopH (Yersinia enterocolitica, UniProt P15273); assay: Inhibition of recombinant Yersinia enterocolitica YopH using p-nitrophenyl phosphate as substrate preincubated for 10 mins followed by substrate addition and measured every minute for 10 mins by UV-VIS spectrophotometric analysis
Sequence of Tyrosine-protein phosphatase YopH (P15273 whole entry): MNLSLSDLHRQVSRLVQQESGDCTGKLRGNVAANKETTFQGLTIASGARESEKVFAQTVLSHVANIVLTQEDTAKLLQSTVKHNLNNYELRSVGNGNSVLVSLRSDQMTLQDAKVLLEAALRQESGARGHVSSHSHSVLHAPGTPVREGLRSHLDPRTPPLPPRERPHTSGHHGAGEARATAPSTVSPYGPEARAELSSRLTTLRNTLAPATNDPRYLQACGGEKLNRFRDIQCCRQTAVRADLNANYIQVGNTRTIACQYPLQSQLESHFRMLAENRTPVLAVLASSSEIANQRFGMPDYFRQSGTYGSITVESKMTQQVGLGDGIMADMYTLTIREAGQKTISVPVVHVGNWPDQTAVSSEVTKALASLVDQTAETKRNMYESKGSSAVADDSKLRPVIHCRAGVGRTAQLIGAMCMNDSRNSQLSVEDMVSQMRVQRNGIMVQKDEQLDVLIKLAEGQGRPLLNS

[5] = Selectivity index, ratio of IC50 for recombinant human Ptp1B to IC50 for recombinant Mycobacterium tuberculosis PtpA; method in brief: as §1
[6] = Selectivity index, ratio of IC50 for recombinant human LYP to IC50 for recombinant Mycobacterium tuberculosis PtpA; method in brief: as §1
[7] = target: T3, Low molecular weight protein-tyrosine phosphatase A (Mycobacterium tuberculosis) (UniProt P9WIA1); assay: Inhibition of recombinant Mycobacterium tuberculosis PtpA at 25 uM using p-nitrophenyl phosphate as substrate preincubated for 10 mins followed by substrate addition and measured every minute for 10 mins by UV-VIS spectrophotometric analysis
T3 sequence (whole entry): T2 sequence (P9WIA1 whole entry)
Method in brief: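 Single-point screen at 25 µM final (from 1 mM DMSO stock, 2.5% DMSO final). 50 nM recombinant Mtb PtpA in 20 mM imidazole pH 7.0, premixed with compound 10 min at 37 °C. Reaction started with 10 mM pNPP. A410 read each min for 10 min at 37 °C. Residual activity from absorbance difference 7 min minus 2 min versus no-inhibitor wells. Triplicate.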

[8] = Selectivity index, ratio of IC50 for recombinant Yersinia enterocolitica YopH to IC50 for recombinant Mycobacterium tuberculosis PtpA
[9] = target: T2, Low molecular weight protein-tyrosine phosphatase A; assay: Inhibition of recombinant Mycobacterium tuberculosis PtpA using p-nitrophenyl phosphate as substrate preincubated for 10 mins followed by substrate addition and measured every minute for 10 mins by UV-VIS spectrophotometric analysis
Method in brief: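 Recombinant Mtb PtpA at 50 nM in 20 mM imidazole pH 7.0, premixed with inhibitor (0.5–50 µM, DMSO ≤4% v/v) 10 min at 37 °C. Started with 10 mM pNPP. A410 read each min for 10 min at 37 °C. Residual activity from 7 min minus 2 min absorbance versus no-inhibitor wells. IC50 by linear regression of % inhibition versus concentration. Triplicate, mean ± SD of three experiments.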

[10] = tested on: Mycobacterium tuberculosis; assay: Selectivity index, ratio of IC50 for recombinant Mycobacterium tuberculosis PtpB to IC50 for recombinant Mycobacterium tuberculosis PtpA; method in brief: as §1
[11] = target: T4, Tyrosine-protein phosphatase non-receptor type 1 (Homo sapiens, UniProt P18031); assay: Inhibition of recombinant human Ptp1B using p-nitrophenyl phosphate as substrate preincubated for 10 mins followed by substrate addition and measured every minute for 10 mins by UV-VIS spectrophotometric analysis; method in brief: as §2
T4 sequence (P18031 whole entry): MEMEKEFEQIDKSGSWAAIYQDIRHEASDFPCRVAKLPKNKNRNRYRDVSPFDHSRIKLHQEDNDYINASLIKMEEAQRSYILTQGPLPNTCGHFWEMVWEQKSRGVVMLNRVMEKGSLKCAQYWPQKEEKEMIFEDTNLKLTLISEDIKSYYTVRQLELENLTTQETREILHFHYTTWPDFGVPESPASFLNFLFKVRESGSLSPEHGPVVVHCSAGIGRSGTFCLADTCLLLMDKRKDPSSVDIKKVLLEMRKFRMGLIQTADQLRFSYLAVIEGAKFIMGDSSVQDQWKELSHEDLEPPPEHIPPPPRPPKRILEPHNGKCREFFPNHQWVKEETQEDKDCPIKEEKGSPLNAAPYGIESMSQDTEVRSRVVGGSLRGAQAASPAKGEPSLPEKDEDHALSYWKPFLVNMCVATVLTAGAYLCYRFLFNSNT

Compound	Ratio IC50 [1]	IC50 [2] [µM]	Ki [3] [µM]	IC50 [4] [µM]	Ratio IC50 [5]	Ratio IC50 [6]	inhibition [7] [%]	Ratio IC50 [8]	IC50 [9] [µM]	Ratio IC50 [10]	IC50 [11] [µM]
O=[N+]([O-])c1ccc(/C=N/NC(=S)Nc2cccc3ccccc23)cc1	> 5.3	18.4	1.2	7.1	1.8	> 5.3	77.7	0.7	9.5	1.9	17
Cc1ccc(NC(=S)N/N=C/c2ccc(-c3cc(C(F)(F)F)ccc3Cl)o2)cc1	> 5.5	30.3		6.9	4.2	> 5.5	66	0.8	9.1	3.3	38.2
FC(F)(F)c1ccc(Cl)c(-c2ccc(/C=N/NC(=S)Nc3cccc4ccccc34)o2)c1	5.4	6.2	1.7	2.6	3.2	> 10.3	86.7	0.9	2.9	2.1	9.4
S=C(N/N=C/c1ccc(-c2ccccc2)cc1)Nc1cccc2ccccc12	> 6.8	17.6	5.6	6.5	> 6.8	> 6.8	79.7	0.9	7.4	2.4	> 50
